This is a sample that favours compounds with a hit; in the whole collection about 4% have one here.
hERG rescue: compounds protecting human hERG from proarrhythmic drug block; Q12809; CHO-hERG, FluxOR thallium flux, dofetilide IC70 present; activation (rescue from dofetilide block), less the hit threshold, % at 10 µM; 310,000 tested, 0.51% active;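 active means activation above the mean of controls blocked by dofetilide plus 5 SD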;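 further: thallium influx through hERG after potassium depolarization seen as dye fluorescence rise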
KCNK3 inh: human KCNK3 channel inhibition, primary screen; 340,000 tested, 0.84% active; B-score at 10 µM; AID 602410; CHO-KCNK3 thallium flux, FluxOR fluorescence; stronger effect = lower value;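 active means B-score under library mean minus 4 SD, starting fluorescence ratio at most library mean plus 5 SD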;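 further: more negative B-score means stronger inhibition of thallium flux through KCNK3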
PHOSPHO1 block: PHOSPHO1 (human) inhibition | Q8TCT1 | recombinant PHOSPHO1, absorbance phosphatase assay | inhibition, % at 13.3 µM | 290,000 tested, 1.1% active | AID 1565; in the data active means inhibition above about 60%
KCNK9 block: blocks the human KCNK9 two-pore domain potassium channel; Q9NPC2; HEK293 KCNK9, FluxOR thallium flux fluorescence; stronger effect = lower value; B-score at 10 µM; 310,000 tested, 1.2% active; AID 488922;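 active means ratio B-score over 3 SD below the library mean, with starting fluorescence within 5 SD of its mean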;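 further: negative B-score means less thallium flux so channel inhibition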
KCNQ1 block: inhibitors of human KCNQ1 potassium channel; AID 2642; P51787; B-score at 10 µM; 310,000 tested, 1.3% active; CHO-K1 KCNQ1, FluxOR thallium flux fluorescence; stronger effect = higher value;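 active means compounds whose thallium flux B-score, printed positive for inhibition, exceeds three library SD while starting fluorescence stays within three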;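 further: channel opened by potassium depolarization with thallium stimulus after 20 min compound exposure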
KCNQ1 act: potentiates or activates the human KCNQ1 potassium channel | P51787 | CHO-K1 KCNQ1, thallium flux FluxOR fluorescence; stronger effect = higher value | B-score at 10 µM | 310,000 tested, 0.35% active;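 active means fluorescence ratio B-score, a plate-corrected score, at least three library SD, with initial intensity B-score within 5 SD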
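Medium – assay buffer, equal DMSO in all wells · Material – CHO-K1 cell line with stable KCNQ1 potassium channel expression · Signal – kinetic FluxOR thallium fluorescence, 10-s 1-Hz baseline, 110-s post-stimulus read · Compound – single concentration per compound, DMSO matched to controls · Schedule – 37 °C overnight plating, 90-min dark dye load, 20-min compound pretreatment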
Large screens that a line does not name were inactive.

Cc1ccc(NC(=O)C(c2ccccc2)C2CCCC2)cc1 (centres undefined)	KCNK9 block -6.7
Cc1ccc(-c2n[nH]c(=S)c3ccccc23)cc1	none
CCn1c(COc2ccc(C)cc2)nnc1SCC(=O)C(C)(C)C	none
Cc1ccc(S(=O)(=O)N(C)C[C@@H]2Oc3c(NS(C)(=O)=O)cccc3C(=O)N([C@H](C)CO)C[C@@H]2C)cc1	none (no result: hERG rescue, PHOSPHO1 block, KCNK9 block, KCNQ1 block, KCNQ1 act)
CCOc1cc(-c2nccc3cc(OC)c(OC)cc23)cc(OCC)c1OCC	none
CC1(C)Cc2c(sc3c2c(=N)n(Cc2ccco2)c(=O)n3Cc2ccc(Cl)cc2)CO1	KCNQ1 block 8
CCOC(=O)CSc1nc(N)c(C#N)c(-c2cccs2)c1C#N	none
Cc1ccc(NC(=S)NCC(C)CSc2ccc(Cl)cc2)cc1 (centres undefined)	KCNQ1 block 8
COc1ccccc1/C=C(/C(=O)OCC(=O)Nc1ccccc1C)c1ccccc1	KCNK9 block -7, KCNQ1 block 8
Cn1c(SCC(=O)NC(=O)NCc2ccco2)nnc1-c1ccccc1	PHOSPHO1 block 64
COc1c(S(=O)(=O)N2CCCCC2)ccc2c(S(=O)(=O)N3CCCCC3)cccc12	none (no result: hERG rescue, PHOSPHO1 block, KCNK9 block, KCNQ1 block, KCNQ1 act)
Cc1ccc(NC(=O)C2CCN(S(=O)(=O)c3ccc4c(c3)CC(C)N4C(=O)C3CCC3)CC2)nc1 (centres undefined)	PHOSPHO1 block 75
CCOC(=O)c1ccccc1NC(=O)C1COc2ccccc2O1 (centres undefined)	none
OCC1OC(n2cnc3c(NC4CCCCC4)ncnc32)C(O)C1O (centres undefined)	none
COc1ccc(CCc2nc(-c3ccc(-n4cccc4)cc3)no2)cc1	KCNK9 block -6.6
CCn1c(SCc2nc3ccccc3[nH]2)nnc1-c1ccc(OC)cc1	PHOSPHO1 block 78
O=C1NN(c2ccc(Cl)c(Cl)c2)C(=O)/C1=C/c1cccc(OC(=O)c2cccs2)c1	KCNQ1 act 12 (no result: KCNK3 inh)
O=C(N[C@@H](Cc1ccccc1)C(=O)OCc1ccccc1)c1nc[nH]c1C(=O)N1CCc2ccccc2C1	KCNQ1 block 6
CCCn1cnc2c(N)c(C)c(C)cc21	PHOSPHO1 block 73
COCCCn1c(=O)c2ccccc2n(Cc2ccc(C)cc2)c1=O	KCNK9 block -7.7
Cc1ccc(C(=O)NNC(=S)NC(=O)c2ccc(Cl)cc2Cl)cc1	PHOSPHO1 block 76
CCOC(=O)C(=CNc1cccnc1Oc1ccc(C)c2c1CCC2)C(=O)OCC	KCNK9 block -7.2
O=C(Nc1ccc(CN2CCOCC2)cc1)c1cccc(-c2cc3ccccc3oc2=O)c1	none
CCOc1cc(NC(=S)NCCCN2CCOCC2)c(OCC)cc1NC(=O)C(C)C	none
CCn1c(C)cc2c(c1=O)C(c1ccccc1)C(C(=O)OC)=C(N)O2 (centres undefined)	none
CCC1CCCCN1c1nc(-c2cccc(OC)c2O)nc2ccccc12 (centres undefined)	KCNK9 block -7.64
C[C@H](NC(=O)c1ccco1)C(=O)OCC(=O)N1CC(=O)Nc2ccccc21	none (no result: hERG rescue, PHOSPHO1 block, KCNK9 block, KCNQ1 block, KCNQ1 act)
CC1(C)CC(NC(=O)c2ccc(Cl)cc2Cl)CC(C)(C)N1	none
CC1CCC(n2c(=S)[nH]c3ccccc3c2=O)CC1 (centres undefined)	hERG rescue 18, KCNQ1 act 56
CC(=O)N1c2ccc(S(=O)(=O)NC(CC(=O)O)c3ccc(Br)cc3)cc2CC1C (centres undefined)	none
O=C(CSc1nnc(SCc2cccc3ccccc23)s1)N/N=C/C=C/c1ccccc1[N+](=O)[O-]	KCNK9 block -7.5
O=C(CSc1nnc(-c2cccnc2)n1-c1ccccc1)N1CCN(c2ccc(F)cc2)CC1	none
Cc1ccc(-c2nn(-c3ccccc3)cc2/C=N/n2c(-c3ccncc3)n[nH]c2=S)cc1	none
CCOc1ccc(NC(=S)NC(=O)c2c(Cl)cnn2CC)c([N+](=O)[O-])c1	none
O=C(OCCN1C(=O)c2cccc3c(N4CCOCC4)ccc(c23)C1=O)c1cc(Cl)cc(Cl)c1	none (no result: hERG rescue, KCNK3 inh, KCNK9 block, KCNQ1 block, KCNQ1 act)
CN(c1ccccc1)S(=O)(=O)c1ccc(-c2ccccc2)cc1	none
CC(NC(=O)CNC(=O)C1O[C@@H]2OC(C)(C)O[C@@H]2[C@H]2OC(C)(C)O[C@@H]12)C(=O)O (some centres undefined)	none
Cc1c(NC(=O)C(C)OC(=O)c2c3c(nc4ccccc24)CCC3)c(=O)n(-c2ccccc2)n1C (centres undefined)	none
CCOC(=O)c1[nH]c(C)c(C(=O)OCC)c1C	none
c1ccc2c(c1)[nH]c1c(N3CCSCC3)ncnc12	KCNK3 inh -9.69 (no result: hERG rescue, PHOSPHO1 block, KCNK9 block, KCNQ1 block, KCNQ1 act)
Cc1nn(Cc2ccc(C(=O)NC3CCCCC3)o2)c(C)c1Br	KCNQ1 block 6

Compound activity deposited in PubChem by several laboratories.
